High-throughput results from PubChem.
hIAP block – human IAP inhibitors, primary screen, biochemical, luminescence, uHTS. purified IAP, CDP-Star luminescence, 30 min. 0.12% of 330,000 active. AID 2544, 2010. Intestinal-type alkaline phosphatase (Homo sapiens), P09923. inhibition, % at 10 µM;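 active = inhibition reaching a set limit with compound at 10 µM in the primary screen, cut at about 35% in these data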
Target sequence (P09923 whole entry, looked up): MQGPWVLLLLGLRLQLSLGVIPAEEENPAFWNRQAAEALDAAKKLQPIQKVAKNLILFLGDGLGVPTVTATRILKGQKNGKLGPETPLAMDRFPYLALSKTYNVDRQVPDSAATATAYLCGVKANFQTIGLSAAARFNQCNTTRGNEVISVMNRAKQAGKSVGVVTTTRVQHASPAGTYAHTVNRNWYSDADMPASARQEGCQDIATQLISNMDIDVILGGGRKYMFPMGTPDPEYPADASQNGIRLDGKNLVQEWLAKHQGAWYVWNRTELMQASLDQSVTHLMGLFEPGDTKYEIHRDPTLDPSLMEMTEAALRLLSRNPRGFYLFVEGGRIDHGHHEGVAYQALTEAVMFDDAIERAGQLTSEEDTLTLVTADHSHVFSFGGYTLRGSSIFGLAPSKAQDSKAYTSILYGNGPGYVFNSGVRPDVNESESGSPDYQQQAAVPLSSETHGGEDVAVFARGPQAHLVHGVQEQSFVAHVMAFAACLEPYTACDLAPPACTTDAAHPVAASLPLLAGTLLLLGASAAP
mIAP activ – activators of mouse IAP, primary screen, biochemical, luminescence, uHTS. muIAP, CDP-Star luminescence, 30 min; stronger effect = higher value; 1 = vehicle-only enzyme signal, 0 = enzyme-free wells. activation factor at 10 µM. 0.24% of 330,000 active;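 active = activation factor of at least 2 at 20 µM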
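Assay system: mouse IAP enzyme; reagent: chemiluminescent substrate CDP-Star; dosing: test compounds delivered from DMSO solution; schedule: 30 min at room temperature; measured by: luminescence from enzymatic CDP-Star hydrolysis; controls: DMSO-only wells and no-enzyme negative control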
bIAP inh – bovine intestinal alkaline phosphatase inhibitors, primary screen, selectivity assay for TNAP inhibitor project, biochemical, bovine IAP, CDP-star luminescence. AID 1019, 2008. purified bovine IAP, 30 min. 190,000 tested, under 10 active. inhibition, % at 20 µM;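 active = over 50% inhibition of intestinal alkaline phosphatase at 20 µM in the single-dose screen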
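Assay system: bovine IAP enzyme; medium: DEA buffer 100 mM, pH 9.8, with MgCl2 1.0 mM, ZnCl2 0.02 mM; doses: 20 µM single dose; incubation: enzyme reaction for 30 min at room temperature; detection: CDP-star luminescence signal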
hIAP act – human IAP activators, primary screen, biochemical, luminescence, uHTS | Intestinal-type alkaline phosphatase (Homo sapiens), P09923 | purified human IAP, CDP-Star luminescence, 30 min; stronger effect = higher value; 1 = vehicle-only enzyme, 0 = enzyme-free background | activation factor at 10 µM | 0.16% of 330,000 active;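 active = activation factor of the enzyme at least 2-fold when tested at 20 µM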
bIAP activator – bovine intestinal alkaline phosphatase activators, primary screen, biochemical, bovine IAP, CDP-star luminescence; purified bovine IAP, 30 min; stronger effect = higher value; fold of DMSO-control signal, blank-subtracted; activation factor at 20 µM; 0.17% of 200,000 active; AID 1016, 2008;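 active = activation factor of 2 or more at 20 µM, a signal rise over negative controls twice the positive control's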
mIAP inh – inhibitors of mouse IAP, primary screen, biochemical, luminescence, uHTS; purified mouse IAP, CDP-Star luminescence, 30 min; 0.2% of 330,000 active; AID 2806, 2010; intestinal alkaline phosphatase [Mus musculus]; inhibition, % at 10 µM;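 active = inhibition of at least 40% at 10 µM in the primary screen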
hIAP act confirm – human IAP activators, confirmation, biochemical, luminescence, single concentration, uHTS hits. AID 434926, 2010. activation (%Activity, negative = activation), % at 8.3 µM. shares compounds with hIAP act. 10% of 880 active. purified IAP, CDP-Star luminescence, 30 min; stronger effect = lower value;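 active = at least twofold enzyme activation in any of six single-dose repeats, which the averaged readout prints as negative percent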
A number is an active result; - = inactive; . = no result shown. An excerpt weighted towards active compounds, which were near 0.72% of everything screened.

SMILES	hIAP block	mIAP activ	bIAP inh	hIAP act	bIAP activator	mIAP inh	hIAP act confirm
CC(=O)Nc1nc(-c2cccc3ccccc23)cs1	-	-	.	-	.	-	.
Cc1ccc(NC(=O)[C@@H]2CCC(=O)N2C2OC(=O)c3ccccc32)cc1Cl (stereo not given in full)	-	-	.	-	.	-	.
O=c1c2c(nc3nc(NCc4ccccc4Cl)[nH]n13)CCC2	-	-	-	-	-	-	.
CC1Cc2ccccc2N1C(=O)Cn1c(=O)oc2cc(S(=O)(=O)N3CCCCC3)ccc21 (stereo not given)	-	-	-	-	-	-	.
NC(=O)c1nc(-c2cccs2)nc2c1[nH]c(=O)n2-c1ccc(F)cc1	-	-	-	2.3	-	-	-
O=C(N/N=C/c1ccccc1O)C(=O)Nc1ccccn1	-	-	-	2	-	-	-
Oc1ccc(N2CCN(c3nnnn3-c3ccccc3)CC2)cc1	-	-	-	-	-	-	.
O=C1/C(=C/c2ccc(O)cc2)SC(=S)N1CC1CCCO1 (stereo not given)	38	-	.	-	.	-	-
COCCNC(=O)/C(C#N)=C/c1c(N2CCCCCC2)nc2ccccn2c1=O	-	-	.	-	.	-	.
COc1cc(OC)cc(C(=O)NC2CCN(Cc3nnnn3Cc3ccc(F)cc3)CC2)c1	-	-	-	-	-	-	.
COc1ccc(NC(=O)c2cc(-c3ccc(C)cc3O)n[nH]2)c(OC)c1	-	-	.	2.1	.	-	-
COc1cc(/C=C2/SC(=S)N(Cc3ccccc3)C2=O)ccc1O	-	-	.	-	.	-	.
NNC(=O)c1nc[nH]c1C(=O)Nc1ccccn1	-	-	-	2	-	-	-
CC(=O)NC(=S)NNC(=O)C(c1ccccc1)c1ccccc1	-	-	-	2	2	-	-
O=C(N/N=C/c1ccccc1Br)c1cccc(S(=O)(=O)N2CCOCC2)c1	-	-	.	-	.	-	.
Cc1cc(/C=N/NC(N)=S)c(O)c(/C=N/NC(N)=S)c1	-	-	.	2.8	.	-	-
O=[N+]([O-])c1ccc(CS(=O)(=O)c2ncn[nH]2)cc1	-	-	.	-	.	-	.
CCOC(=O)C1CCCN(C(=S)NC(=O)/C=C/c2ccc(F)cc2)C1 (stereo not given)	39	-	.	-	.	-	-
O=C(NCc1ccccc1Cl)C1CCN(C(=O)c2ccco2)CC1	-	-	.	-	.	-	.
COc1cccc(C(=O)NCC(=O)NNc2ncnc(N)c2[N+](=O)[O-])c1	-	-	-	2.7	-	-	-
O=C(Nc1ccccc1)c1ccc(S(=O)(=O)Nc2cccc(O)c2)cc1	40	-	.	-	.	-	-
COc1cc(/C=C2/C(=O)N(c3ccc(Br)cc3)N=C2C)cc([N+](=O)[O-])c1O	38	-	.	-	.	-	-
Cc1ccc(NC(=O)c2ccc3snnc3c2)cc1C	-	-	.	-	.	-	.
O=C(CCCSc1ccccc1)Nc1nc(-c2ccco2)c(-c2ccco2)s1	.	.	-	.	-	.	.
Cc1ccc2cc(C(c3nnnn3Cc3ccccc3)N3CCc4ccccc43)c(=O)[nH]c2c1 (stereo not given)	-	-	-	-	-	-	.
SMILES	hIAP block	mIAP activ	bIAP inh	hIAP act	bIAP activator	mIAP inh	hIAP act confirm
Cc1ccc(NC(=S)NCCC2=CCCCC2)cc1	-	-	-	-	-	-	.
O=C(Nc1ccc(F)cc1)NC1(C(=O)NCc2ccco2)CCCCC1	-	-	-	-	-	-	.
CC1CN(C(=O)c2ccccc2NS(=O)(=O)c2ccc(Cl)cc2)CC(C)O1 (stereo not given)	-	-	.	-	.	-	.
Cc1cc(Br)ccc1SCC(=O)OC/C(O)=C(\C#N)c1nc2ccccc2[nH]1	-	-	.	2.4	.	-	-67
CC(C)(C)N/N=C/c1c(O)n(-c2ccc(Cl)cn2)c(=O)c2ccccc12	-	-	-	2	-	-	-93
Cc1cc(C)nc(Nc2n[nH]c(COc3ccc4ccccc4c3)n2)n1	-	-	-	2	-	-	-
Nc1nc(-c2ccccc2)c(N=Nc2cccc3ccccc23)s1	35	-	-	-	-	-	-
CC(=O)Nc1ccc(NC(=O)C2CC(=O)N(C(C)C)C2)cc1 (stereo not given)	37	-	.	-	.	-	-
CC(=O)OCC(=O)c1c[nH]c2ccccc12	-	-	-	-	-	-	.
O=C(Cc1ccc(F)cc1)Nc1nnc(-c2ccc(F)cc2)o1	-	-	.	-	.	-	.
COc1cc(OC)c(C(=O)OCC(=O)Nc2nnc(-c3ccccc3)o2)cc1OC	-	-	.	-	.	-	.
O=C(CN(C(=O)c1csnn1)c1cccc2ccccc12)NC1CCCC1	-	-	-	-	-	-	.
COc1ccc(NC(=O)NNC(=O)c2cc3ccccc3cc2O)cc1	-	-	.	2.3	.	-	-
CC(=O)n1cc(N(C(=O)CCl)c2ccc([N+](=O)[O-])cc2)c2ccccc21	-	-	.	-	.	-	.
C[C@H](CO)N1C[C@H](C)[C@@H](CN(C)S(=O)(=O)c2ccc(F)cc2)Oc2ccc(NC(=O)Nc3ccc4c(c3)OCO4)cc2C1=O	-	2.47	.	-	.	-	.
CN(CCO)CCC(=O)NC1(C)CS(=O)(=O)CC1S(=O)(=O)O (stereo not given)	-	-	.	-	.	-	.
CNC(=O)c1[nH]cnc1C(=O)Nc1ccccn1	-	-	-	2.1	-	-	-
Cn1c(O)c(C2=c3ccccc3=NC2=O)[nH]c1=S	-	-	-	-	-	-	.
Cc1cc(=O)[nH]c(SCC(=O)c2ccc(O)c(O)c2)n1	43.3	-	.	-	.	-	-
Cc1ccc(O)c(/C=N/NC(=O)C2=NNC(c3ccccc3)(c3ccccc3)C2)c1	.	.	-	.	-	.	.
Cc1ccc(S(=O)(=O)NCC(=O)NNC(=O)c2ccccc2Cl)cc1C	-	-	.	2.2	.	-	-
O=C(NCCS(=O)(=O)N1CCN(c2cccc(Cl)c2)CC1)c1cc(=O)c2ccccc2o1	39	-	.	-	.	-	-
Cc1cccc(NC(=S)NCC(c2ccccc2)N(C)C)c1 (stereo not given)	-	-	-	-	-	-	.
Cc1ccc(NC(=O)CCN2CC(C)OC(C)C2)cc1C (stereo not given)	-	-	.	-	.	-	.
OCc1nc2ccccc2n1CCCCOc1ccccc1	-	-	.	-	.	-	.
CCN(CC)S(=O)(=O)c1cccc(C(=O)NC2CCCCC2)c1	-	-	-	-	-	-	.
CCCOc1ccccc1OCC(=O)Nc1cccc(S(=O)(=O)NC2=NCCC2)c1	-	-	.	-	.	-	.
CCNc1nc(NC(C)C)nc(N(C#N)C(C)C(=O)N(CC)CC)n1 (stereo not given)	-	-	.	-	.	-	.
COc1cc(/C=C2/C(=O)N(c3cccc(Br)c3)N=C2C)cc(OC)c1O	36	-	.	-	.	-	-
COc1ccccc1CNC(=O)C(=O)NCC1CCCN1S(=O)(=O)c1cccs1 (stereo not given)	-	-	.	-	.	-	.
